Assay results: PubChem BioAssay
Inconclusive results are not listed.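 The calls were made as follows, unless noted: active = inhibition over a set limit, the all-compound mean plus 3 SD, in both replicate runs; inconclusive = over that limit in just one replicate run; inactive = at or under that limit in both runs.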

Tests used:
[1] = OD615 S. cerevisiae growth inhibition, permissive medium, pilot counter-assay, permissive growth control for S. cerevisiae lifespan shortening project (AID 705;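 active = growth inhibition above 25% in both replicates, a cutoff set 3 SD above the mean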); details: OD615, 24 h, at 10 µM, stronger effect = higher value
Outline: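 Timing: 24 h exposure, 30 °C / Material: Saccharomyces cerevisiae strain carrying genetically modified DeaD replicative-lifespan system / Signal: OD at 615 nm / Compound: 10 µM single dose, 0.25% DMSO / Medium: SC raffinose/galactose permissive medium / Evaluation: reduction in yeast growth (OD615)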

[2] = Restrictive medium S. cerevisiae growth inhibition, OD615, pilot screen of yeast lifespan reduction project, restrictive growth control (AID 706;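 active = growth inhibition above a set limit, 3 SD over mean compound inhibition, in both replicates, cut at about 43% in these data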;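 also: modified DeaD lifespan yeast strain shifted to restrictive glucose medium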); details: OD615, 48 h, at 10 µM, stronger effect = higher value
Outline: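 System: Engineered S. cerevisiae DeaD strain | Detection: OD615 | Buffer or medium: CSMM-D glucose medium | Doses: 10 µM compound, 0.25% DMSO | Timing: 4 h pre-growth plus 48 h compound exposure, 30 °C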

[3] = viability gain of MRP-1-high H69AR cells under doxorubicin, pilot screen, MRP-1 activator project, CellTiter-Glo, duplicate (AID 807;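 active = viability increase at or above a cutoff of the median across tested compounds plus 3 SD, cut at about 8.5% in these data, passing the limit was not always enough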;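 also: compound pretreatment 18-22 h then 72 h combined with doxorubicin; 0% = doxorubicin alone and 100% = vehicle without doxorubicin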); details: H69AR viability with doxorubicin, CellTiter-Glo luminescence; at 10 µM; stronger effect = higher value
[4] = growth suppression of beta-catenin knockout HCT116, pilot screen, human colon tumor cells (AID 823;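 active = cell viability at or below a set limit in both duplicate runs, the limit being the all-compound median minus 4 SD, cut at about 23% in these data, passing the limit was not always enough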;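 also: 0% = wells killed by 20 µM Hyamine and 100% = untreated DMSO cell wells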); details: CellTiter-Glo, 60 h, at 10 µM, stronger effect = lower value
[5] = inhibitors of the yeast RAM network, pilot screen, dse1pr::URA3 reporter, 5-FOA selection (AID 869);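 also: 0% = DMSO wells with no growth and 100% = 10 µM 1-NA-PP1 with full growth; RAM network block rescues cells from 5-FOA so hits raise OD615 growth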; details: S. cerevisiae dse1pr::URA3 5-FOA growth, OD615, 2 d; at 10 µM; stronger effect = higher value; strain carries analog-sensitive mutant Cbk1 kinase
[6] = RAM signaling pathway blockade in yeast – S. cerevisiae, Pdr1DBD-CYC8 efflux-inhibited sensitized strain, primary screen (AID 1298;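 active = RAM network inhibition above 8.4% in each of two replicates, 3 SD over the compound average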;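 also: 0% = DMSO untreated cells without growth and 100% = 10 µM 1-NA-PP1 full growth; higher means more yeast growth rescued from 5-FOA killing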); details: S. cerevisiae cbk1-as DSE1-URA3 strain, 5-FOA growth OD615, 2 d; at 50 µM; stronger effect = higher value

c1coc(CNc2nc3sc4c(c3c3ncnn23)CCCC4)c1
inactive: growth inhibition [1] -19.5% | growth inhibition [2] 0.565% | viability increase [3] -2.99% | viability [4] 99.4% | inhibition [5] 2.65% | RAM network inhibition [6] 3.48%

CCOC(=O)C1=CSC2=NS(=O)(=O)CCN12
inactive: growth inhibition [1] 3.57% | growth inhibition [2] -2.12% | viability increase [3] -2.36% | viability [4] 97.7% | inhibition [5] 2.31% | RAM network inhibition [6] -0.32%

Cc1cc(C)n2nc(CCc3nc4nc(C)cc(C)n4n3)nc2n1
inactive: growth inhibition [1] 3.12% | growth inhibition [2] 4.29% | viability increase [3] -1.49% | viability [4] 94.8% | inhibition [5] 0.62% | RAM network inhibition [6] 1.76%

CC(C)OCCCNC(=O)c1ccc(NC(=O)C2CCCO2)cc1 (centres undefined)
inactive: growth inhibition [1] -12.9% | growth inhibition [2] -8.97% | viability increase [3] -1.08% | viability [4] 99.9% | inhibition [5] 1.57% | RAM network inhibition [6] 1.15%

CCCCCn1c(=O)[nH]c2cc(C(=O)NCCCN(CC)CC)ccc2c1=O
inactive: growth inhibition [1] -20.8% | growth inhibition [2] -0.04% | viability increase [3] -4.48% | viability [4] 47.3% | inhibition [5] 1.65% | RAM network inhibition [6] 3.74%

CSc1nc2ccc(NC(=O)C3CC(=O)N(Cc4ccco4)C3)cc2s1 (centres undefined)
inactive: growth inhibition [1] 4.86% | growth inhibition [2] -2.38% | viability increase [3] -5.77% | viability [4] 97.4% | inhibition [5] 1.02% | RAM network inhibition [6] 0.88%

CCOC(=O)C1(c2csc(N)n2)COC(=O)C1 (centres undefined)
inactive: growth inhibition [1] -11.9% | growth inhibition [2] 0.175% | viability increase [3] -0.78% | viability [4] 96.8% | inhibition [5] 2.44% | RAM network inhibition [6] 2.75%

COc1cccc(C(=O)Nc2ccc(-c3nc4ccccc4o3)c(O)c2)c1
inactive: growth inhibition [1] -13.4% | growth inhibition [2] -12.1% | viability increase [3] -4.28% | viability [4] 30.4% | inhibition [5] 3.71% | RAM network inhibition [6] 3.99%

COc1ccc(NS(=O)(=O)c2cccc(-c3nnc4n3CCCCC4)c2)cc1
inactive: growth inhibition [1] -9.52% | growth inhibition [2] 10.2% | viability increase [3] -3.38% | viability [4] 92.6% | inhibition [5] 1.11% | RAM network inhibition [6] 1.97%

NC1=C(c2ccc(F)cc2)C(=O)CS1
inactive: growth inhibition [1] -17.2% | growth inhibition [2] 4.04% | viability increase [3] -1.22% | viability [4] 91.1% | inhibition [5] 1.85% | RAM network inhibition [6] 5.83%

CCCCCn1c(=O)[nH]c2cc(C(=O)NCc3ccc4c(c3)OCO4)ccc2c1=O
inactive: growth inhibition [1] -12.1% | growth inhibition [2] -10.7% | viability increase [3] -6.7% | viability [4] 71.2% | inhibition [5] 3.82% | RAM network inhibition [6] 5.87%

CC1CCN(CCNC(=O)c2ccc(NC(=O)C3CCCO3)cc2)CC1 (centres undefined)
inactive: growth inhibition [1] -16.1% | growth inhibition [2] -2.63% | viability increase [3] -1.69% | viability [4] 103% | inhibition [5] 1.95% | RAM network inhibition [6] 3.74%

Cc1cccc(N2CCN(C(=O)c3ccc(NC(=O)C4CCCO4)cc3)CC2C)c1 (centres undefined)
inactive: growth inhibition [1] -10.9% | growth inhibition [2] 6.01% | viability increase [3] -2.33% | viability [4] 105% | inhibition [5] 1.11% | RAM network inhibition [6] 4.83%

CC1CN(C(=O)c2ccccc2C(=O)c2ncc[nH]2)CC(C)O1 (centres undefined)
inactive: growth inhibition [1] -19.6% | growth inhibition [2] 14.7% | viability increase [3] -1.55% | viability [4] 99% | inhibition [5] 2.07% | RAM network inhibition [6] 2.87%

O=C(Cn1nnc(-c2ccccc2NC(=O)c2ccccc2F)n1)NCc1ccco1
inactive: growth inhibition [1] -7.91% | growth inhibition [2] -7.09% | viability increase [3] -6.92% | viability [4] 73.9% | inhibition [5] 1.39% | RAM network inhibition [6] 4.52%

CCOC(=O)C1CCCN(C(=O)CNC(=O)Cn2ccc3ccccc3c2=O)C1 (centres undefined)
inactive: growth inhibition [1] -6.4% | growth inhibition [2] -0.325% | viability increase [3] -4.65% | viability [4] 104% | inhibition [5] 0.875% | RAM network inhibition [6] 4.63%

CN1CCc2c(sc3nc(SCC(N)=O)n(-c4ccccc4)c(=O)c23)C1
inactive: growth inhibition [1] -17.8% | growth inhibition [2] 9.25% | viability increase [3] -0.53% | viability [4] 84.3% | inhibition [5] 4.08% | RAM network inhibition [6] 3.54%

Cc1c(C(=O)NCC2COc3ccccc3O2)oc2ccc(S(=O)(=O)N3CCOCC3)cc12 (centres undefined)
inactive: growth inhibition [1] -22% | growth inhibition [2] -8.28% | viability increase [3] -2.13% | viability [4] 42.2% | inhibition [5] 3.01% | RAM network inhibition [6] 6.17%

CCC(=O)N1CCc2cc(Br)cc(S(=O)(=O)N3CCN(c4ccccn4)CC3)c21
inactive: growth inhibition [1] -6.54% | growth inhibition [2] -9.5% | viability increase [3] -2.05% | viability [4] 101% | inhibition [5] 0.44% | RAM network inhibition [6] 9.66%
